NadD inh: NadD (S. aureus) enzyme inhibition; purified NadD enzyme, colorimetric absorbance read-out; AID 602399; hit rate 0.78% among 360,000; inhibition, % at 20 µM; in the data active means inhibition above about 26%
bovine MsrA act: activates bovine MsrA enzyme. activation, % at 10.6 µM. hit rate 0.3% among 360,000. AID 602163. purified bovine MsrA, absorbance read-out; in the data active means activation above about 7.5%;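 further: 0% = vehicle and 100% = reference activator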
NR2E3 ag-1: agonists of human NR2E3 nuclear receptor; hit rate 0.35% among 360,000; inhibition of corepressor binding, % at 3.98 µM; CHO-S Gal4-NCOR/VP16-NR2E3 two-hybrid, luciferase;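 active means inhibition above the mean of all tested compounds plus 3 SD, cut at about 70% in these data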;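 further: 0% = DMSO with NR2E3 transfected cells and 100% = cells lacking NR2E3 construct; higher means lower luciferase signal from less NR2E3 corepressor binding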
NR2E3 ag-2: activates human photoreceptor nuclear receptor NR2E3; Q9Y5X4; GST-NR2E3/biotin-RetCOR TR-FRET, 1536-well; inhibition of corepressor binding, % at 4.78 µM; hit rate 0.12% among 320,000;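 active means percent inhibition above the cutoff of mean plus 3 SD of all tested compounds, set per screening campaign, cut at about 20% in these data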;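 further: 0% = DMSO wells and 100% = biotin wells as full block of FRET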
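Test system – NR2E3–RetCOR corepressor complex · Quantity – NR2E3 fusion 1.35 nM · Buffer or medium – Tris pH 7.5 · Incubation – Compound–protein incubation for 5 h at 4 °C · Technique – TR-FRET, Eu(K)-anti-GST donor, streptavidin-D2 acceptor, ex 340, em 617/671 nm · Evaluation – percent inhibition of 671/617 nm emission ratio versus biotin and DMSO controls · Plate – 1536-well format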
GalR3 antagonist: human GalR3 antagonism; O60755; HEK293 GalR3-CNG cAMP membrane potential fluorescence; galR3 body fused to GalR1 C-terminus; inhibition, % at 3 µM; hit rate 0.44% among 360,000; AID 651719;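 active means inhibition above the screen-wide average plus 3 SD, cut at about 13% in these data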;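 further: forskolin and galanin both at EC90 stimulate the cells; cAMP rise reported by CNG channel membrane potential dye signal; 0% = forskolin plus galanin with DMSO and 100% = forskolin alone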
Target sequence (O60755 1-299 limits assumed): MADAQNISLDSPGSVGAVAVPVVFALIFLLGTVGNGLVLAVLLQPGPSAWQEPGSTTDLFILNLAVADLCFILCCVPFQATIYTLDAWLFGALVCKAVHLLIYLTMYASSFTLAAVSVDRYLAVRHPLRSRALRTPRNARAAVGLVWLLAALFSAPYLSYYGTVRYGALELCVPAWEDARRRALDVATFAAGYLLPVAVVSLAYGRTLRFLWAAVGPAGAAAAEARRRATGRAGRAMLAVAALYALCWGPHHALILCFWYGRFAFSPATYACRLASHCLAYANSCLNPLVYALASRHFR
MsrA inh: inhibits bovine methionine sulfoxide reductase A. purified bovine MsrA, absorbance read-out. inhibition, % at 15.5 µM. hit rate 0.75% among 360,000; in the data active means inhibition above about 4.5%;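 further: 0% = vehicle wells with enzyme and 100% = reference inhibitor wells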
NR2E3 ag conf: confirmation of human NR2E3 agonists | hit rate 51% among 2,300 | CHO-S mammalian two-hybrid NR2E3-NCOR, luciferase luminescence | shares compounds with NR2E3 ag-1 | inhibition, % at 3.98 µM | AID 624378;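 active means average inhibition above a cutoff equal to the mean inhibition of all tested compounds plus one SD, cut at about 70% in these data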;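 further: 0% = DMSO in NR2E3 cells and 100% = DMSO in cells lacking NR2E3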
VP16 counter: GAL4-VP16 reporter inhibition in NR2E3 agonist counterscreen; inhibition, % at 3.98 µM; CHO-S GAL4-VP16 luciferase reporter, luminescence; hit rate 29% among 2,300; shares compounds with NR2E3 ag-1;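 active means mean inhibition above a cutoff equal to the average over all tested compounds plus one standard deviation, cut at about 70% in these data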;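 further: luciferase from a UAS reporter driven by GAL4-VP16 transactivation; 0% = DMSO with VP16-transfected cells and 100% = DMSO with cells lacking VP16; higher means less reporter light so more repression of VP16 activity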
* marks the source's active call; other numbers are inactive results; . = no result given. Rows were chosen to be rich in hits. Some 2.5% of all compounds tested hit in one or more screens of this group.

SMILES	NadD inh	bovine MsrA act	NR2E3 ag-1	NR2E3 ag-2	GalR3 antagonist	MsrA inh	NR2E3 ag conf	VP16 counter
C#CC(c1ccccc1)(c1ccccc1)n1ccnc1	-4	-2	18	.	-4	1	.	.
O=C(NCCc1ccc(Cl)cc1)c1cc(S(=O)(=O)N2CCCC2)ccc1F	-3	-2	14	.	-2	0	.	.
O=S(=O)(Nc1ccc2c(c1)OCCO2)c1ccc2oc3ccccc3c2c1	5	1	81*	0	-10	1	84*	68
COc1ccc(S(=O)(=O)N2CCC(C(=O)NCc3ccncc3)CC2)cc1Cl	0	-6	-8	5	-4	0	.	.
Brc1ccc2ncnc(NCc3ccccc3)c2c1	1	-6	65	2	-6	0	91*	85*
N/C(=N\N=C\c1cccc([N+](=O)[O-])c1)c1nonc1N	-2	-2	-105	-2	-3	3	.	.
CC(=O)N1CCc2cc(S(=O)(=O)N3CCc4ccccc43)ccc21	12	-4	74*	2	-5	0	51	47
CCCCCc1c(-c2ccccc2OC)ncn1CCc1ccccc1OC	2	-2	66	.	-7	0	62	30
CCn1c(O)c(N=NC(=O)CNC(=O)c2ccco2)c2ccccc21	-6	-7	-7	0	0	1	.	.
Cc1ccc(OCc2nnc(SCc3nc4ccccc4[nH]3)n2Cc2ccco2)cc1	17	1	49	-5	-3	0	66	65
COc1cc(OC)c(OC)cc1CNC(=O)c1cccc(S(=O)(=O)N2CCc3ccccc3C2)c1	-4	-2	91*	.	14*	0	96*	81*
Cc1cc(C(=O)COC(=O)c2ccccc2Br)c(C)n1CC1CCCO1 (stereo unspecified)	-1	-8	89*	-1	-2	1	81*	71*
COc1cccc2sc(Nc3nc(-c4ccccn4)cs3)nc12	35*	-3	97*	2	.	.	100*	-25
N=C1SCC(=O)N1c1ncc(Cc2ccccc2Cl)s1	-1	-4	100*	.	-3	3	90*	26
O=S(c1cc(Cl)cc(Cl)c1O)c1cc(Cl)cc(Cl)c1O	9	-5	84*	.	-6	1	99*	78*
O=C(NCc1ccco1)c1ccccc1NS(=O)(=O)c1ccc(Cl)s1	2	-2	10	-1	-3	1	.	.
CC(C)(C)c1ccc(-c2n[nH]c(=S)n2C2CCCC2)cc1	8	1	65	-1	-7	-1	72*	61
COc1ccc(/C(C)=N/Nc2ccccc2Cl)c(O)c1	2	-2	-41	5	7	0	.	.
COc1cccc(C(O)c2nc(-c3ccc(F)cc3OC)cs2)c1 (stereo unspecified)	1	-3	-31	.	5	1	.	.
COc1ccc(NS(=O)(=O)c2ccc(N3CCCC3)c(N)c2)cc1	1	-1	89*	-1	-12	0	77*	72*
Nc1cc(S(=O)(=O)Nc2ccc(Cl)cc2)ccc1N1CCOCC1	1	-4	55	-1	2	-1	85*	64
N#Cc1cccc(NC(=O)CSc2ccc3c4c(cccc24)C(=O)c2ccccc2-3)c1	13	-1	-29	1	-3	-1	.	.
COc1ccc(NS(=O)(=O)c2ccc3oc(SCc4ccc(F)cc4)nc3c2)cc1	-11	-6	53	1	-3	1	85*	69
C=CCn1c(O)c(N=NC(=S)Nc2cccc(OC)c2)c2ccccc21	3	-4	77*	-1	-13	1	31	35
Cc1ccc(CSC(Nc2ccc(F)cc2)=C(C#N)C#N)cc1	-4	-6	99*	0	11	1	99*	90*
SMILES	NadD inh	bovine MsrA act	NR2E3 ag-1	NR2E3 ag-2	GalR3 antagonist	MsrA inh	NR2E3 ag conf	VP16 counter
Oc1ccc(C[C@H]2CNC(=S)N2CCc2cc(C(F)(F)F)cc(C(F)(F)F)c2)cc1	-3	-2	8	3	-5	1	.	.
Cc1ccc(/C=C2\SC(=S)N(CCCC(=O)Nc3cccnc3)C2=O)cc1	5	-1	91*	3	.	.	42	90*
COc1cccc(C(=O)Nc2ccc3[nH]ncc3c2)c1OC	1	-1	-33	2	-3	0	.	.
CC(C)(O)C#Cc1ccc(CN2CCN(C3CCCCC3)C(CCO)C2)s1 (stereo unspecified)	-2	-3	-3	0	-5	1	.	.
CNC(=O)OCc1nc(SSC(C)(C)C)n(C)c1COC(=O)NC	-1	-1	55	.	-1	-1	28	12
CS(=O)(=O)N(CC(=O)NCCC1=CCCCC1)c1cccc([N+](=O)[O-])c1	-7	-8	1	2	-6	-1	.	.
Nc1ncnc2c1c(-c1ccc(Oc3ccccc3)cc1)cn2C1CCCC1	16	1	74*	4	-4	0	86*	72*
Cc1ccccc1CNC(=O)Cc1cccs1	2	-3	-14	2	-3	2	.	.
Cc1ccc(C(=O)NCCc2ccccc2)cc1	1	-2	-61	0	.	.	.	.
CCCC(=O)Nc1nn(CCC)c2nc3ccccc3cc12	-4	-3	-11	2	-3	1	.	.
CC(=O)NC(c1ccccc1)c1cc([N+](=O)[O-])c2cccnc2c1O (stereo unspecified)	11	-3	57	-8	1	2	94*	31
COC(=O)N1C2CCCCC2=NN(c2ccccc2)N1C(=O)OC (stereo unspecified)	-2	-14	71*	.	-6	0	6	18
CCCc1cc(C(=O)N2CCCN(C)CC2)cs1	-5	-2	0	1	-4	-1	.	.
CCCn1c(CN2CCN(c3cccc(Cl)c3)CC2)nc2c1c(=O)n(C)c(=O)n2C	2	-1	93*	-1	.	0	94*	85*
COc1ccc(C)cc1NC(=O)c1nnn(Cc2cccc(C(F)(F)F)c2)c1N	-5	0	63	0	-4	-1	85*	22
COc1ccc(NS(=O)(=O)c2ccc3c(c2)Cc2ccccc2-3)cn1	-2	-2	85*	1	-4	0	93*	77*
COc1cc2ncnc(NCc3ccccc3F)c2cc1OC	-7	-1	-12	-1	-8	1	.	.

Screening results: PubChem BioAssay, several laboratories
